Laboratory results: PMC6688507 (Journal of medicinal chemistry, 2018)
Entries after “also recorded” stand apart in the source; their conditions may differ.

Tests used:
pancreatic cancer = details: metastatic pancreatic cancer patients; cited from earlier work
MIA PaCa-2 cells = assay: MTT cytotoxicity assay, MIA PaCa-2; assay type: cell-based, human; details: for effect of NAC on proliferation inhibitory effect: NAC 5 mM, MTT assay, 72 h; for IC50: Homo sapiens, MIA PaCa-2, 72 h, read-out: IC50 (μM) MIA PaCa-2, MTT assay, 72 h treatment, mean ± SD from three independent experiments
[1] = test system: ROS accumulation in MIA PaCa-2 cells; assay: ROS detection assay; assay type: cell-based, human; details: for ROS accumulation / ROS induction after NAC pretreatment: MIA PaCa-2; for ROS accumulation: compounds at 10, 3.3 or 1.1 μM; for ROS induction after NAC pretreatment: NAC 5 mM for 30 min; for ROS induction and cytotoxicity compared with QD325: triphenylphosphonium derivatives
Outline: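 MIA PaCa-2 cells were trypsinised (0.05% trypsin-EDTA), loaded with 20 μM H2DCFDA for 30 min at 37 °C, washed, then seeded at 20,000 cells/well. After 30 min they were given test compound, with DMSO for basal signal and unstained cells plus 10 μM compound for autofluorescence. For NAC runs, cells were pretreated with 5 mM NAC for 30 min, with H2O2 as a control. Fluorescence was read at 493/523 nm over time, in duplicates; three independent experiments.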

[2] = test system: nascent RNA synthesis in MIA PaCa-2 cells; assay: Bru-seq analysis for nascent RNA synthesis; assay type: cell-based, human; details: for apoptosis signaling by IPA analysis: 4 h, QD232 3 times IC50, QD325 5 times IC50; for nascent mitochondrial RNA synthesis: MIA PaCa-2, 4-hour treatment, QD232 at 6.9 μM, QD325 at 5.0 μM; for synthesis of NQO1 and HMOX1 RNAs / transcription of DDIT3 and HSPA5: MIA PaCa-2, 4 h; for synthesis of NQO1 and HMOX1 RNAs: QD232 at 1, 2 or 3 times IC50, QD325 at 1, 2 or 5 times IC50; for transcription of DDIT3 and HSPA5: dose-dependent
MIA PaCa-2 xenograft [3] = details: 20 mg/kg, 31-day study, similar MIA PaCa-2 xenograft model; cited from earlier work
MIA PaCa-2 xenograft [4] = assay: MIA PaCa-2 xenograft tumor growth in NOD/SCID mice; assay type: in vivo
[5] = tolerability in MIA PaCa-2 engrafted NOD/SCID mice; assay type: in vivo
BxPC-3 cells = assay: MTT cytotoxicity assay, BxPC-3; assay type: cell-based; details: Homo sapiens, BXPC-3, 72 h, read-out: IC50 (μM) BxPC-3, MTT assay, 72 h treatment; mean ± SD from three independent experiments

## Nc1ccn([C@@H]2O[C@H](CO)[C@@H](O)C2(F)F)c(=O)n1 [Gemcitabine]
Pancreatic cancer
  median overall survival: 6.8 months

## CC(=O)c1cccc(NC2=CC(=O)c3ncncc3C2=O)c1 [QD232, reference compound]
MIA PaCa-2 cells
  effect of NAC on proliferation inhibitory effect: attenuated
[1]
  ROS accumulation: time-and dose-dependent accumulation of ROS
  ROS induction after NAC pretreatment: inhibited
[2]
  apoptosis signaling by IPA analysis: significant activation of apoptosis signaling
  nascent mitochondrial RNA synthesis: inhibited
  synthesis of NQO1 and HMOX1 RNAs: upregulated in a dose-dependent manner
  transcription of DDIT3 and HSPA5: significantly increased
MIA PaCa-2 xenograft [3]
  suppression of tumor growth: 65%

## O=C1C(Nc2ccc(-c3ccccc3)cc2)=CC(=O)c2ncncc21 [QD325, 6-([1,1’-Biphenyl]-4-ylamino)quinazoline-5,8-dione]
MIA PaCa-2 cells
  effect of NAC on proliferation inhibitory effect: attenuated
MIA PaCa-2 xenograft [4]; QD325 5 mg/kg five times a week until day 44, immunohistochemistry
  Ki67 staining (proliferation marker) in tumor tissues: decreased
MIA PaCa-2 xenograft [4]; QD325 5 mg/kg five times a week, 48 days
  inhibition of tumor growth, experiment of Figure 6E: 83%
MIA PaCa-2 xenograft [4]; QD325 5 mg/kg five times a week, day 44
  inhibition of tumor growth, experiment of Figure 5A: 76%
MIA PaCa-2 xenograft [4]; QD325-treated vs vehicle-treated tumors
  NQO1, HO-1, CHOP and GRP78 protein levels in tumor lysates: significantly upregulated
[5]; 5 mg/kg five times a week until day 44
  histopathology of H&E stained organ sections: did not reveal any major histopathological changes
[5]; dose increased from 5 to 20 mg/kg, day 44 to day 67, two mice per group
  systemic toxicity at higher doses: without any overt systemic toxicity
[5]; study 1, 5 mg/kg five times a week until day 44
  symptoms of gross toxicity (weakness, weight loss, lethargy): No symptoms of gross toxicity
[1]
  ROS accumulation: time-and dose-dependent accumulation of ROS; also recorded: stronger and more rapid ROS accumulation
  ROS induction after NAC pretreatment: inhibited
[2]
  apoptosis signaling by IPA analysis: significant activation of apoptosis signaling
  nascent mitochondrial RNA synthesis: inhibited
  synthesis of NQO1 and HMOX1 RNAs: upregulated in a dose-dependent manner
  transcription of DDIT3 and HSPA5: significantly increased

## COc1cc(NC2=CC(=O)c3ncncc3C2=O)cc(OC)c1OC [QD326, 6-((3,4,5-Trimethoxyphenyl)amino)quinazoline-5,8-dione]
MIA PaCa-2 cells
  effect of NAC on proliferation inhibitory effect: attenuated
[1]
  ROS accumulation: time-and dose-dependent accumulation of ROS; also recorded: stronger and more rapid ROS accumulation
  ROS induction after NAC pretreatment: inhibited

## Nc1ccc(C(=O)NCCC[P+](c2ccccc2)(c2ccccc2)c2ccccc2)cc1 [QD339, (3-(4-Aminobenzamido)propyl)triphenylphosphonium bromide]
MIA PaCa-2 cells
  IC50: > 30 µM
BxPC-3 cells
  IC50: > 30 µM

## O=C(NCCC[P+](c1ccccc1)(c1ccccc1)c1ccccc1)c1ccc(NC2=CC(=O)c3ncncc3C2=O)cc1.[Br-] [QD340, (3-(4-((5,8-Dioxo-5,8-dihydroquinazolin-6-yl)amino)benzamido)propyl) triphenylphosphonium bromide]
[1]
  ROS induction and cytotoxicity compared with QD325: did not show better ROS induction and cytotoxicity than QD325

## Nc1cccc(C(=O)NCCC[P+](c2ccccc2)(c2ccccc2)c2ccccc2)c1 [QD358, (3-(3-Aminobenzamido)propyl)triphenylphosphonium bromide]
MIA PaCa-2 cells
  IC50: > 30 µM
BxPC-3 cells
  IC50: > 30 µM

## O=C(NCCC[P+](c1ccccc1)(c1ccccc1)c1ccccc1)c1cccc(NC2=CC(=O)c3ncncc3C2=O)c1.[Br-] [QD359, (3-(3-((5,8-Dioxo-5,8-dihydroquinazolin-6-yl)amino)benzamido)propyl) triphenylphosphonium bromide]
[1]
  ROS induction and cytotoxicity compared with QD325: did not show better ROS induction and cytotoxicity than QD325

## FOLFIRINOX
Pancreatic cancer
  median overall survival: 11.1 months
